Data set [1] concerns U-87 MG. As to the kind of experiment: Induction of apoptosis in human U-87 MG cells assessed as increase in oligonucleosomal fragmentation at 1 to 4 micromol/L incubated for 48 hrs by ELISA method. In kind it is functional, cell-based. The conditions noted are these: U-87MG ATCC, dose 1-4 µmol/L. An outline of the steps:
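Oligonucleosomal fragmentation by Cell Death Detection ELISA-plus; 5,000 cells/well in 1% FBS medium, treated 48 h (range studied 0.1–10 μmol/L); absorbance normalized to control-treated cells to give nucleosomal enrichment factor.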
A general note: An ELISA detects its analyte on a solid surface through an enzyme-linked reagent.

The target in data set [2] is Dual specificity mitogen-activated protein kinase kinase 6 (Homo sapiens) (UniProt P52564). Put plainly: Inhibition of MKK6 (unknown origin) at 1 micromol/L relative to control. The settings on record: dose 1.0 µmol/L. An outline of the steps:
(§1)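 Commercial kinase profiler panel run to the provider's protocol, with the compound tested at 1 µmol/L. Activity is expressed as percent of kinase activity without compound.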

Data set [3] has as its target Protein kinase C alpha type (Homo sapiens) (UniProt P17252). Put plainly: Inhibition of PKCalpha (unknown origin) at 1 micromol/L relative to control. The settings on record: dose 1.0 µmol/L. An outline of the steps:
as §1

Data set [4] deals with Protein kinase C eta type (Homo sapiens) (UniProt P24723). Put plainly: Inhibition of PKCeta (unknown origin) at 1 micromol/L relative to control. The settings on record: dose 1.0 µmol/L. The gist of the method:
as §1

The test system of the next data set is A498. Put plainly: Antiproliferative activity against human A498 cells assessed as reduction in cell growth upto 10 uM measured after 6 days by propidium iodide staining based analysis. In kind it is functional. The conditions noted are these: time 6.0 day. The gist of the method:
(§2)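 ATCC-sourced lines grown without antibiotics; 1,000 cells/well in 1% FBS medium, refed ±drug on days 1 and 4 over a 6-day course. On day 7, propidium iodide (10 μg/mL in D-PBS) read after 30 min for nonviable cells, plate frozen at -80°C 2 h, thawed and reread; proliferative index = postfreeze minus prefreeze signal.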

The test system of another data set is BT-549. Put plainly: Antiproliferative activity against human BT-549 cells assessed as reduction in cell growth upto 10 uM measured after 6 days by propidium iodide staining based analysis. The conditions noted are these: time 6.0 day. The data set is classed as functional. The gist of the method: as §2
The test system of another data set is HCT-116. As to the kind of experiment: Antitumor activity against human HCT-116 cells xenografted in athymic nude mouse assessed as reduction in GSK3beta phosphorylation at serine 9 residue at 75 mg/kg, po administered twice daily measured after 2 to 4 hrs by ELISA method relative to control. On the set-up: scale not given: the % may be the effect or the level left. In kind it is functional. The settings on record: time 2-4 hrs. An outline of the steps: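 HCT116-bearing nude mice, 75 mg/kg by gavage; tumors and PBMCs harvested 0.5, 2, 4, 8 h post-dose, n = 5 per time point. PBMCs from five mice pooled via CPT tube. Lysates assayed by pGSK3β Ser9 immunometric ELISA (tumor 400–600 μg, PBMC 50–100 μg protein/well); percent of vehicle control, Dunnett/ANOVA.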
Background: In xenograft studies the graft and the host belong to different species.

Data set [5] deals with Mitogen-activated protein kinase 9 (Homo sapiens) (UniProt P45984). Put plainly: Inhibition of JNK2alpha2 (unknown origin) at 1 micromol/L relative to control. The conditions noted are these: dose 1.0 µmol/L. An outline of the steps: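 Upstate Kinase Profiler panel at 1 μmol/L drug, run per provider; data expressed as percent of kinase activity without drug.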
Data set [6] deals with Glycogen synthase kinase-3 beta (Homo sapiens) (UniProt P49841). As to the kind of experiment: Inhibition of GSK3beta phosphorylation at serine 9 residue in human HCT-116 cells at 1 micromol/L by Western blotting analysis. The settings on record: dose 1.0 µmol/L, time <= 4.0 hrs, TDE = time-dependent effect. In kind it is cell-based. The gist of the method: (§3)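 Cultured tumor cells treated with 1 μmol/L drug; lysates in cell extraction buffer with protease inhibitors, western blotted with phospho-specific antibodies (pGSK3β Ser9, pAKT Thr308, phospho-ERK) alongside total GSK3β/AKT.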

In data set [7] the test system is U-87 MG. Put plainly: Antitumor activity against human U-87 MG cells xenografted in athymic nude mouse assessed as reduction in GSK3beta phosphorylation at serine 9 residue at 75 mg/kg, po administered twice daily measured after 2 to 8 hrs by ELISA method relative to control. The data set is classed as functional, U-87MG ATCC. On the set-up: scale not given: the % may be the effect or the level left. The conditions noted are these: time 2-8 hrs. The gist of the method: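 U87MG-bearing nude mice, 75 mg/kg twice daily by gavage; on day 21 tumors harvested 2, 4 or 8 h post-dose, lysates measured by pGSK3β Ser9 ELISA versus vehicle tumors; Dunnett's method, ANOVA.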

The test system of data set [8] is U-87 MG. Put plainly: Inhibition of ERK in human U-87 MG cells at 1 micromol/L measured upto 4 hrs by Western blotting analysis. In kind it is cell-based. The settings on record: dose 1.0 µmol/L. An outline of the steps:
as §3
Background: A western blot detects proteins with antibodies after separation by electrophoresis.

The target in data set [9] is RAC-alpha serine/threonine-protein kinase (Homo sapiens) (UniProt P31749). As to the kind of experiment: Inhibition of PKBalpha (unknown origin) at 1 micromol/L relative to control. The conditions noted are these: dose 1.0 µmol/L. An outline of the steps: as §1
Data set [10] has as its target Protein kinase C epsilon type (Homo sapiens) (UniProt Q02156). Put plainly: Inhibition of PKCepsilon (unknown origin) at 1 micromol/L relative to control. The settings on record: dose 1.0 µmol/L. An outline of the steps:
as §1

A short description of data set [11]: Plasma concentration in athymic nude mouse xenografted with human HCT-116 cells at 75 mg/kg, po administered twice daily measured after 30 mins by LC-MS analysis. The data set is classed as ADME, organism-based. The gist of the method:
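Female athymic nude mice, 6–8 weeks old, received 5 million HCT116 cells s.c. in the flank in 1:1 serum-free medium and matrigel (n = 9 per group). Dosing began at a group mean tumor volume of 100 mm³: 75 mg/kg twice daily by gavage, suspended in 10% acacia in water. Plasma was taken on days 1 and 21 at 0.5–12 h post-dose and measured by LC-MS/MS.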

Data set [12] is described as follows: Drug concentration in athymic nude mouse plasma xenografted with human HCT-116 cells at 75 mg/kg, po administered twice daily measured after 8 to 12 hrs by LC-MS analysis. The data set is classed as ADME, organism-based. The settings on record: in vivo, time 8-12 hrs. An outline of the steps:
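HCT116-bearing nude mice given 75 mg/kg twice daily by gavage; plasma collected on day 1 and day 21 at 0.5, 1, 2, 4, 8 and 12 h after dose; drug quantified by LC-MS/MS.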

A further data set relates to NCI-H460. Put plainly: Antiproliferative activity against human NCI-H460 cells assessed as reduction in cell growth upto 10 uM measured after 6 days by propidium iodide staining based analysis. The data set is classed as functional. The settings on record: time 6.0 day. The gist of the method: as §2
Another data set has as its system OVCAR-5. Put plainly: Antiproliferative activity against human OVCAR-5 cells assessed as reduction in cell growth upto 10 uM measured after 6 days by propidium iodide staining based analysis. The data set is classed as functional. The conditions noted are these: time 6.0 day. The gist of the method: as §2

Activity calls are given as the source filed them. The calls are words filed in the database; no cut-off is given here.

We go through one compound from ChEMBL document CHEMBL5715938, “The protein kinase Cbeta-selective inhibitor, Enzastaurin (LY317615.HCl), suppresses signaling through the AKT pathway, induces apoptosis, and suppresses growth of human colon cancer and glioblastoma xenografts” (Cancer Res, 2005).

Chain of Mitogen-activated protein kinase 9 (Homo sapiens) (P45984 whole entry, looked up): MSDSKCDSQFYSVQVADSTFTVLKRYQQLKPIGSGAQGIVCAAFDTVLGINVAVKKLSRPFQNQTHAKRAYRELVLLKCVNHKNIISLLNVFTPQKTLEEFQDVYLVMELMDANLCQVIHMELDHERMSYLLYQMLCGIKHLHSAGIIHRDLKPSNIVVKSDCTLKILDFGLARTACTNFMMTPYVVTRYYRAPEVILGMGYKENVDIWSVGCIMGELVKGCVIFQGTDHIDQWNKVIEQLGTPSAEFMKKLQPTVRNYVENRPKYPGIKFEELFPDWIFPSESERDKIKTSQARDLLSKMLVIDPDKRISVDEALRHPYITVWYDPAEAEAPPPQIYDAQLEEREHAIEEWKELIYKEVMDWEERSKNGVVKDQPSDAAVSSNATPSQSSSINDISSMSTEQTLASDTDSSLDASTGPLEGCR
Chain of RAC-alpha serine/threonine-protein kinase (Homo sapiens) (P31749 whole entry): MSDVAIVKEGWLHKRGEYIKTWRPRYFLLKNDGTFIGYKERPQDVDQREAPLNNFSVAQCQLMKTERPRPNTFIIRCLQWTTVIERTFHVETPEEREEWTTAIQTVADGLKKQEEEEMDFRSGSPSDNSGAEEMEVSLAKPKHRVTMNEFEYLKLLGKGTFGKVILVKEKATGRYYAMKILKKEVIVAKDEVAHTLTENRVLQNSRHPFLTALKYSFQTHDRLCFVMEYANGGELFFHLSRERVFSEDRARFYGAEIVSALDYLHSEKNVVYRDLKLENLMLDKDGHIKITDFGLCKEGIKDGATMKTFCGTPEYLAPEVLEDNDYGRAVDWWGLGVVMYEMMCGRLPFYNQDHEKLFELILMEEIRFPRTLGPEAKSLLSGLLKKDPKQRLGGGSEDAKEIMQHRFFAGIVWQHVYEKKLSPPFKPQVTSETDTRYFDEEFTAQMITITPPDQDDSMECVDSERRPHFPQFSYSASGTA
Chain of Protein kinase C eta type (Homo sapiens) (P24723 whole entry): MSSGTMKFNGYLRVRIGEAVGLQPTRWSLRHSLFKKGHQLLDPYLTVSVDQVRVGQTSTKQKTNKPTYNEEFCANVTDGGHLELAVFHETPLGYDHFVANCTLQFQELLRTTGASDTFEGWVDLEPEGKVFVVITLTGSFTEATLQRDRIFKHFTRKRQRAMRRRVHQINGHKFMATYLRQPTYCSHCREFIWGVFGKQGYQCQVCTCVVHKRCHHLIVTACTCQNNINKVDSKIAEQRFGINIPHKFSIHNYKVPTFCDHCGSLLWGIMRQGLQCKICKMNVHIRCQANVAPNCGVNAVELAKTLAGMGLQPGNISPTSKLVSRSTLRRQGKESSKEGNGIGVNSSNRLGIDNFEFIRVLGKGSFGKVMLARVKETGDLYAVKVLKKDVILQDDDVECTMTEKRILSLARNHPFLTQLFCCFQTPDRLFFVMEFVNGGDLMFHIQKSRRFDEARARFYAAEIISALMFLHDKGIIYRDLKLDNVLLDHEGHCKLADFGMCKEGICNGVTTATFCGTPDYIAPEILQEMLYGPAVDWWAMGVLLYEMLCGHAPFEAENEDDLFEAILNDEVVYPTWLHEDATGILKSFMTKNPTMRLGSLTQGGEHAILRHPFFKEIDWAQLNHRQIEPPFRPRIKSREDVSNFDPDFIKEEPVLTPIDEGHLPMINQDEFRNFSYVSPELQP
Chain of Glycogen synthase kinase-3 beta (Homo sapiens) (P49841 whole entry, looked up): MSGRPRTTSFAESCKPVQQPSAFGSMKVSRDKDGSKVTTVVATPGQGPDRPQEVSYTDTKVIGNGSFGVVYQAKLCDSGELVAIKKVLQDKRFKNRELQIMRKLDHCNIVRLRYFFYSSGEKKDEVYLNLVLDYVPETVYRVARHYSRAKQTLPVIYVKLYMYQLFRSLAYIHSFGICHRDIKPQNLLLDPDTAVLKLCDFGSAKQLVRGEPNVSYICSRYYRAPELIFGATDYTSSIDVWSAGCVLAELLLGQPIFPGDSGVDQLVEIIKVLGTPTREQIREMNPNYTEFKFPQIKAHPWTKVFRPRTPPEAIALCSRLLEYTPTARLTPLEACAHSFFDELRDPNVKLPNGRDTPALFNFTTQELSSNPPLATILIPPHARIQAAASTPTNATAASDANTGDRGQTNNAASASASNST
Chain of Dual specificity mitogen-activated protein kinase kinase 6 (Homo sapiens) (P52564 whole entry): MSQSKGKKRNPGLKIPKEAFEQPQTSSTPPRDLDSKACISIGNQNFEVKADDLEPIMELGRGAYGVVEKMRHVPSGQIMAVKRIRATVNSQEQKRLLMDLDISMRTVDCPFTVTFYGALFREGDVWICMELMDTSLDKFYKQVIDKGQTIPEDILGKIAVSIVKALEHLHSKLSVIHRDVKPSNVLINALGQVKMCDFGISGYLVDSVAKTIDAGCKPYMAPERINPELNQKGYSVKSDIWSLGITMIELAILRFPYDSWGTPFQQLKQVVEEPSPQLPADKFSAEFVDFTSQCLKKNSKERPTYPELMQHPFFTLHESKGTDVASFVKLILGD
Chain of Protein kinase C epsilon type (Homo sapiens) (Q02156 whole entry): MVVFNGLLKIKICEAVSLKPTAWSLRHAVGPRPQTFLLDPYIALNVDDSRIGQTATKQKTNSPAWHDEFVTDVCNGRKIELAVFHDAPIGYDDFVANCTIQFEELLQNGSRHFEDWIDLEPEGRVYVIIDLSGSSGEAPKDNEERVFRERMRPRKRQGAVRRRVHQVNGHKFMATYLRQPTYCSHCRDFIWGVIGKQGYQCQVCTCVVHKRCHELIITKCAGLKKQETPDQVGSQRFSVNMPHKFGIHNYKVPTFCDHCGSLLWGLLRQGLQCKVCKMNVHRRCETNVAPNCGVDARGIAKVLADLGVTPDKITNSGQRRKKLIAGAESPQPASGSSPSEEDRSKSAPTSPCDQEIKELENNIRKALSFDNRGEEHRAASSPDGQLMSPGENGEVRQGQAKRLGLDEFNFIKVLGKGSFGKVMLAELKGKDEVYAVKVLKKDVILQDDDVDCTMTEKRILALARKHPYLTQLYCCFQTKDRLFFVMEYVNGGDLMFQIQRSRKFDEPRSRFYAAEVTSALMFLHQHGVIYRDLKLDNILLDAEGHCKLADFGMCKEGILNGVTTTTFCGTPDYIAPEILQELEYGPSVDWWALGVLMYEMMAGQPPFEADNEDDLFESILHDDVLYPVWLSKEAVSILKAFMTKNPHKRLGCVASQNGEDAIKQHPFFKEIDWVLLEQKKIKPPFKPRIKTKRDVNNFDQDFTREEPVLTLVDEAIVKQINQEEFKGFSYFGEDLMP

For the compound `Cl.Cn1cc(C2=C(c3cn(C4CCN(Cc5ccccn5)CC4)c4ccccc34)C(=O)NC2=O)c2ccccc21` [ENZASTAURIN HYDROCHLORIDE], the result in the data set with U-87 MG [1] was Active. The % control activity in [2] stood at 99%; in [3], 23%; in data set [4] it was 53%; in data set [5] it was 103%; in [9], 75%; in [10] it was 9%. In addition, the outcome in the data set with A498, in the data set with BT-549, with NCI-H460 and in the data set with OVCAR-5 was inactive. For the same compound, the Activity is recorded as over 60% in the data set with HCT-116 and over 50% with U-87 MG [7]. In addition, in data set [6], the inhibition result is “Tde”. The inhibition result with U-87 MG [8] was “inactive”. In data set [11], this compound came in with a concentration at 0.5 h of about 2 µM. Moreover, the Drug uptake entry in [12] is “Not Active”.
